# Reference: ChEMBL document CHEMBL4825764, “Flavonoid Monomers as Potent, Nontoxic, and Selective Modulators of the Breast Cancer Resistance Protein (ABCG2)” (J Med Chem, 2021)
# Active and inactive are the calls of the source. The calls are words filed in the database; no cut-off is given here.
# Columns and labels:
# [1] = system: 2008; test: Selectivity index, ratio of EC50 for inhibition of MRP1 (unknown origin) expressed in 2008/MRP1 cells assessed as reversal of doxorubicin resistance to Inhibition of BCRP (unknown origin) expressed in MCF7/MX100 cells assessed as reversal of topotecan resistance; format: cell-based; conditions: Homo sapiens
# Procedure, shortened: (§1)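 Selectivity index is the EC50 against the other transporter's line divided by the EC50 in the BCRP line. All values come from 5-day MTS reversal assays. These use topotecan in HEK293/R2 (0–2000 nM) or MCF7-MX100 (0–100 μM), doxorubicin in 2008/MRP1, and paclitaxel in LCC6MDR, each with modulator at 0–1000 nM.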
# [2] = species on record: Homo sapiens; test: Selectivity index, ratio of EC50 for inhibition of P-gp (unknown origin) expressed in LCC6MDR cells assessed as reversal of paclitaxel resistance to EC50 for Inhibition of BCRP (unknown origin) expressed in MCF7/MX100 cells assessed as reversal of topotecan resistance; format: cell-based; procedure, shortened: as §1
# [3] = system: L929; test: Cytotoxicity against mouse L929 cells assessed as reduction in cell viability; format: cell-based
# [4] = species on record: Homo sapiens; test: Selectivity index, ratio of EC50 for inhibition of P-gp (unknown origin) expressed in LCC6MDR cells assessed as reversal of paclitaxel resistance to EC50 for inhibition of BCRP (unknown origin) transfected in HEK293/R2 cells assessed as reversal of topotecan resistance; format: cell-based; procedure, shortened: as §1
# [5] = species on record: Homo sapiens; test: Selectivity index, ratio of EC50 for inhibition of MRP1 (unknown origin) expressed in 2008/MRP1 cells assessed as reversal of doxorubicin resistance to EC50 for inhibition of BCRP (unknown origin) transfected in HEK293/R2 cells assessed as reversal of topotecan resistance; format: cell-based; procedure, shortened: as §1
# [6] = target: T1, Broad substrate specificity ATP-binding cassette transporter ABCG2 (Homo sapiens, UniProt Q9UNQ0); test: Inhibition of BCRP (unknown origin) expressed in human HEK293/R2 cells assessed as increase in intracellular mitoxantrone accumulation by measuring fold change at 1 uM after 2 hrs in presence of mitoxantrone by flow cytometry analysis relative to control; format: cell-based; conditions: hek293/r2, 2 h
# T1 sequence (Q9UNQ0 whole entry): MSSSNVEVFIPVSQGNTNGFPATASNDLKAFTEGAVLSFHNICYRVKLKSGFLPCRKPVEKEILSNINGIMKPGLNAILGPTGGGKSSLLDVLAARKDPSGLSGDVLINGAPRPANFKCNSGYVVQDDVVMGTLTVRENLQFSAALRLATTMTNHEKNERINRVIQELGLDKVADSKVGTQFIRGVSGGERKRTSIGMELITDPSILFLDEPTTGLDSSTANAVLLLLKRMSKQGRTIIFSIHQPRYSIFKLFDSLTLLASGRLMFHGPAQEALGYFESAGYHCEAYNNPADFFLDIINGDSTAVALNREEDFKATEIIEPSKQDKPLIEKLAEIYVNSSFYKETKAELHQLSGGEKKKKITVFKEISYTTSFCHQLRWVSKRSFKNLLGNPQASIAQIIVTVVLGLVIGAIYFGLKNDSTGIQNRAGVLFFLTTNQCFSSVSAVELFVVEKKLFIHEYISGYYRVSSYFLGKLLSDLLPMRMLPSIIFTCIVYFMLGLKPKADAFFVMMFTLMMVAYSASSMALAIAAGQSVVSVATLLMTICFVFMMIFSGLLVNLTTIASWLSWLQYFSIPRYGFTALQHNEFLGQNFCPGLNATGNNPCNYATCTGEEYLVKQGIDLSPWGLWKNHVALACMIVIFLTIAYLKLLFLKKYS
# Procedure, shortened: (§2)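 5 × 10^5 HEK293/pcDNA3.1 or HEK293/R2 cells in 1 mL were incubated 2 hr at 37 °C with 50 μM topotecan or 5 μM mitoxantrone plus 1 or 2 μM modulator, with DMSO as the vehicle control. Cells were washed in cold PBS and resuspended in FACS buffer. Flow cytometry read FL1 (topotecan) or FL4 (mitoxantrone) over 50,000 events, normalized to wild-type cells.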
# [7] = target: T1, Broad substrate specificity ATP-binding cassette transporter ABCG2; test: Inhibition of BCRP (unknown origin) expressed in wild type HEK293/pcDNA3.1 cells assessed as increase in intracellular mitoxantrone accumulation at 1 to 2 uM after 2 hrs in presence of mitoxantrone by flow cytometry analysis relative to control; format: cell-based; conditions: hek293, 2 h, dose 1-2 µM; procedure, shortened: as §2
# [8] = species on record: Homo sapiens; test: Selectivity index, ratio of EC50 for inhibition of MRP1 (unknown origin) expressed in 2008/MRP1 cells assessed as reversal of mitoxantrone resistance to EC50 for inhibition of BCRP (unknown origin) expressed in HEK293/R2 cells assessed as reversal of mitoxantrone resistance; format: cell-based
# Procedure, shortened: (§3)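 Selectivity index is the EC50 in 2008/MRP1 or LCC6MDR divided by the EC50 in HEK293/R2. All three lines were measured by 5-day mitoxantrone co-incubation with modulator, with MTS/PMS read-out at 490 nm.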
# [9] = target: T1, Broad substrate specificity ATP-binding cassette transporter ABCG2; test: Inhibition of BCRP (unknown origin) expressed in human HEK293/R2 cells assessed as increase in intracellular topotecan accumulation by measuring fold change at 2 uM after 2 hrs in presence of topotecan by flow cytometry analysis relative to control; format: cell-based; conditions: hek293/r2, 2 h; procedure, shortened: as §2
# [10] = target: T1, Broad substrate specificity ATP-binding cassette transporter ABCG2; test: Inhibition of BCRP (unknown origin) expressed in wild type HEK293/pcDNA3.1 cells assessed as increase in intracellular topotecan accumulation at 1 to 2 uM after 2 hrs in presence of topotecan by flow cytometry analysis relative to control; format: cell-based; conditions: hek293, 2 h, dose 1-2 µM; procedure, shortened: as §2
# [11] = species on record: Homo sapiens; test: Selectivity index, ratio of EC50 for inhibition of P-gp (unknown origin) expressed in LCC6MDR cells assessed as reversal of mitoxantrone resistance to EC50 for inhibition of BCRP (unknown origin) expressed in HEK293/R2 cells assessed as reversal of mitoxantrone resistance; format: cell-based; procedure, shortened: as §3
# [12] = target: T1, Broad substrate specificity ATP-binding cassette transporter ABCG2; test: Inhibition of BCRP (unknown origin) expressed in human HEK293/R2 cells assessed as increase in intracellular mitoxantrone accumulation by measuring fold change at 2 uM after 2 hrs in presence of mitoxantrone by flow cytometry analysis relative to control; format: cell-based; conditions: hek293/r2, 2 h; procedure, shortened: as §2
# [13] = system: HEK293; test: Effect on BCRP protein expression in human HEK293/R2 cells at 1 to 3 uM after 24 hrs by flow cytometric analysis; format: functional, cell-based; conditions: dose 1-3 µM
# Procedure, shortened: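 HEK293/R2 and HEK293/pcDNA3.1 cells were exposed to 0, 1 or 3 μM compound for 24 hr, with 0.1–0.3% DMSO as solvent control. Cells were trypsinized and stained with FITC anti-human BCRP for 45 min at 4 °C, with an IgG2b-FITC isotype control. Surface signal was read by flow cytometry on FL1 over 50,000 events.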
# [14] = target: T1, Broad substrate specificity ATP-binding cassette transporter ABCG2; test: Inhibition of BCRP (unknown origin) expressed in human HEK293/R2 cells assessed as increase in intracellular topotecan accumulation by measuring fold change at 1 uM after 2 hrs in presence of topotecan by flow cytometry analysis relative to control; format: cell-based; conditions: hek293/r2, 2 h; procedure, shortened: as §2
# [15] = target: T2, BCRP (ABCG2) (Homo sapiens, UniProt Q9UNQ0); test: Inhibition of BCRP (unknown origin) expressed in HEK293/R2 cells assessed as conformational change by measuring increase in 5D3 shift at 10 uM preincubated for 15 mins followed by FITC mouse antihuman BCRP antibody addition measured after 30 mins by flow cytometry analysis; format: cell-based; conditions: HEK293/R2 cells expressing BCRP, time 45 min
# T2 sequence (Q9UNQ0 whole entry): T1 sequence (Q9UNQ0 whole entry)
# Procedure, shortened: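 HEK293/R2 cells (5 x 10⁵) in FACS buffer (0.1 % BSA, 1 mM EDTA in PBS) were pre-incubated with compound for 15 min at 37 °C with shaking. FITC anti-human BCRP antibody (clone 5D3) was then added for 30 min at 37 °C. Cells were washed and read by flow cytometry (FL1, 50,000 events). Compound-only FITC background and the DMSO-control signal were subtracted, and the shift was expressed as % of the 1 µM Ko143 shift.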
# [16] = target: T2, BCRP (ABCG2); test: Inhibition of BCRP (unknown origin) expressed in HEK293/R2 cells assessed as conformational change by measuring increase in 5D3 shift at 1 uM preincubated for 15 mins followed by FITC mouse antihuman BCRP antibody addition measured after 30 mins by flow cytometry analysis; format: cell-based; conditions: HEK293/R2 cells expressing BCRP, time 45 min
# Procedure, shortened: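 5 × 10^5 HEK293/R2 cells in FACS buffer were shaken 15 min at 37 °C with 1 μM compound. FITC 5D3 anti-BCRP was then added for 30 min at 37 °C and fluorescence read by flow cytometry on FL1. Compound-only background was subtracted and the untreated DMSO shift removed. Result is % of the 1 μM Ko143-induced shift.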
Structure (SMILES),Ratio EC50 [1],Ratio EC50 [2],IC50 [3],Ratio EC50 [4],Ratio EC50 [5],also measured
COC(=O)c1cccc(COc2c(-c3ccc(OCCOCCn4cc(CN(Cc5ccccc5)Cc5ccccc5)nn4)cc3)oc3ccccc3c2=O)c1,34,34,> 100 µM,31,31,–
COC(=O)c1cccc(COc2c(-c3ccc(OCCOCCOCCn4cc(CN(C)Cc5ccccc5)nn4)cc3)oc3ccccc3c2=O)c1,35,29,> 100 µM,51,62,–
COC(=O)c1cccc(COc2c(-c3ccc(OCCCCc4cn(CCOCCO)nn4)cc3)oc3ccccc3c2=O)c1,36,22,13.3 µM,61,100,–
COC(=O)c1cccc(COc2c(-c3ccc(OCCOCCn4cc(CCN5C(=O)c6ccccc6C5=O)nn4)cc3)oc3ccccc3c2=O)c1,10,10,> 100 µM,22,22,–
COC(=O)c1cccc(COc2c(-c3ccc(OCCOCCn4cc(CN(C)Cc5ccccc5)nn4)cc3)oc3ccccc3c2=O)c1,286,286,> 100 µM,67,67,fold change (FC) [6]: 6.2; inhibition (INH) [7]: Not Active; Ratio EC50 [8]: 40; fold change (FC) [9]: 7; inhibition (INH) [10]: Not Active; Ratio EC50 [11]: 38; fold change (FC) [12]: 6.3; Activity [13]: inactive; fold change (FC) [14]: 7.2
COC(=O)c1cccc(COc2c(-c3ccc(OCCOCCOCCn4cc(CCN5C(=O)c6ccccc6C5=O)nn4)cc3)oc3ccccc3c2=O)c1,–,–,> 100 µM,6,6,–
COC(=O)c1cccc(COc2c(-c3ccc(OCCOCCOCCn4cc(CCCCOc5ccc(C=O)cc5)nn4)cc3)oc3ccccc3c2=O)c1,23,26,37.8 µM,53,46,–
COC(=O)c1cccc(COc2c(-c3ccc(OCCOCCOCCN=[N+]=[N-])cc3)oc3ccccc3c2=O)c1,60,18,28.4 µM,35,118,–
O=c1c(O)c(-c2ccc(O)c(O)c2)oc2cc(O)cc(O)c12 [QUERCETIN],–,–,–,–,–,"inhibition at 0.5 h, 10 µM [15]: 39%"
C#CCCCCOc1ccc(-c2oc3ccccc3c(=O)c2OCc2cccc(C(=O)OC)c2)cc1,30,24,> 100 µM,19,23,–
COC(=O)c1cccc(COc2c(-c3ccc(OCCOCCOCCn4cc(CN(CCO)Cc5ccccc5)nn4)cc3)oc3ccccc3c2=O)c1,625,193,> 100 µM,220,714,fold change (FC) [6]: 6.5; inhibition (INH) [7]: Not Active; Ratio EC50 [8]: 4; fold change (FC) [9]: 7; inhibition (INH) [10]: Not Active; Ratio EC50 [11]: 5; fold change (FC) [12]: 5.8; Activity [13]: inactive; fold change (FC) [14]: 7.1
CCOc1ccc(-c2nc3cc(-c4nc5cc(N6CCN(C)CC6)ccc5[nH]4)ccc3[nH]2)cc1,–,–,–,–,–,"inhibition at 0.5 h, 10 µM [15]: 19%"
COC(=O)c1cccc(COc2c(-c3ccc(OCCOCCn4cc(CNc5ccccc5)nn4)cc3)oc3ccccc3c2=O)c1,23,23,> 100 µM,38,38,–
COC(=O)c1cccc(COc2c(-c3ccc(OCCOCCN=[N+]=[N-])cc3)oc3ccccc3c2=O)c1,20,20,67.5 µM,12,12,–
COc1cc2c(cc1OC)CN(CCc1ccc(NC(=O)c3cccc4c(=O)c5cccc(OC)c5[nH]c34)cc1)CC2,–,–,–,–,–,"inhibition at 0.5 h, 1 µM [16]: 100%"
